Data as given in ChEMBL document CHEMBL4689842, “EUbOPEN Chemogenomics Library wave 1” (2021).

Tested on: Fibroblast
Test: Multiplex assay against human fibroblast
Assay type: toxicity, cell-based
Summary of the method: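 Cells were classed with CellPathfinder machine-learning gating, first as Hoechst high-intensity objects or normal cells, then (normal cells) as healthy, pyknosed or fragmented nuclei, and finally (pyknosed cells) as mitotic or apoptotic. Staining of live cells at seeding used Hoechst33342, BioTracker Green Microtubule Cytoskeleton Dye, MitoTracker Red and Annexin V Alexa Fluor 680, with imaging on a CQ1 microscope at 37°C and 5% CO2 after compound addition. Tubulin, mitochondrial-mass and membrane-permeability phenotypes are per cents of healthy-nucleus cells.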

[1] = 12 h, 1 µM, compound concentration 1 uM, replicate 1
[2] = 12 h, 1 µM, compound concentration 1 uM, replicate 2
[3] = 12 h, 10 µM, compound concentration 10 uM, replicate 1
[4] = 12 h, 10 µM, compound concentration 10 uM, replicate 2
[5] = 24 h, 1 µM, compound concentration 1 uM, replicate 1
[6] = 24 h, 1 µM, compound concentration 1 uM, replicate 2
[7] = 24 h, 10 µM, compound concentration 10 uM, replicate 1
[8] = 24 h, 10 µM, compound concentration 10 uM, replicate 2
[9] = 48 h, 1 µM, compound concentration 1 uM, replicate 1
[10] = 48 h, 1 µM, compound concentration 1 uM, replicate 2
[11] = 48 h, 10 µM, compound concentration 10 uM, replicate 1
[12] = 48 h, 10 µM, compound concentration 10 uM, replicate 2

With `CCCS(=O)(=O)c1nc(NC2CC2)cc(-c2ccc3c(ccn3C3CC(C)(C)NC(C)(C)C3)c2)n1` the “Population Apoptotic (%)” value [1] was 41%, the “Population Fragmented Nuclei (%)” value [1] was 27% and the “Population Healthy Nuclei (%)” value [1] was 42%. For the same compound, the “Population Hoechst High Intensity Objects (%)” value [1] was 11%, the “Population Membrane Permeable-Phenotype (%)” value [1] was 22% and the “Population Mitochondria Different-Phenotype (%)” value [1] was 0%. The “Population Mitotic Cells (%)” value [1] was 58%, the “Population Normal (%)” value [1] was 88% and the “Population Pyknosed Nuclei (%)” value [1] was 30%. The “Population Tubulin-Different-Phenotype (%)” value [1] was 35%, the “Total Cell Count” value [1] was 107 and the “Population Apoptotic (%)” value [2] was 38%. The “Population Fragmented Nuclei (%)” value [2] was 14%, the “Population Healthy Nuclei (%)” value [2] was 71% and the “Population Hoechst High Intensity Objects (%)” value [2] was 5%. The “Population Membrane Permeable-Phenotype (%)” value [2] was 5%, the “Population Mitochondria Different-Phenotype (%)” value [2] was 41% and the “Population Mitotic Cells (%)” value [2] was 61%. The “Population Normal (%)” value [2] was 94%, the “Population Pyknosed Nuclei (%)” value [2] was 13% and the “Population Tubulin-Different-Phenotype (%)” value [2] was 29%. The “Total Cell Count” value [2] was 1044, the “Population Apoptotic (%)” value [3] was 71% and the “Population Fragmented Nuclei (%)” value [3] was 42%. The “Population Healthy Nuclei (%)” value [3] was 4%, the “Population Hoechst High Intensity Objects (%)” value [3] was 10% and the “Population Membrane Permeable-Phenotype (%)” value [3] was 60%. The “Population Mitochondria Different-Phenotype (%)” value [3] was 0%, the “Population Mitotic Cells (%)” value [3] was 28% and the “Population Normal (%)” value [3] was 89%. For the same compound, the “Population Pyknosed Nuclei (%)” value [3] was 53%, the “Population Tubulin-Different-Phenotype (%)” value [3] was 40% and the “Total Cell Count” value [3] was 124. The “Population Apoptotic (%)” value [4] was 92%, the “Population Fragmented Nuclei (%)” value [4] was 75% and the “Population Hoechst High Intensity Objects (%)” value [4] was 7%. For the same compound, the “Population Membrane Permeable-Phenotype (%)” value [4] was 100%, the “Population Mitochondria Different-Phenotype (%)” value [4] was 38% and the “Population Mitotic Cells (%)” value [4] was 7%. For the same compound, the “Population Normal (%)” value [4] was 92%, the “Population Pyknosed Nuclei (%)” value [4] was 19% and the “Population Tubulin-Different-Phenotype (%)” value [4] was 84%. For the same compound, the “Total Cell Count” value [4] was 101, the “Population Apoptotic (%)” value [5] was 42% and the “Population Fragmented Nuclei (%)” value [5] was 33%. For the same compound, the “Population Healthy Nuclei (%)” value [5] was 39%, the “Population Hoechst High Intensity Objects (%)” value [5] was 15% and the “Population Membrane Permeable-Phenotype (%)” value [5] was 23%. The “Population Mitochondria Different-Phenotype (%)” value [5] was 13%, the “Population Mitotic Cells (%)” value [5] was 57% and the “Population Normal (%)” value [5] was 84%. The “Population Pyknosed Nuclei (%)” value [5] was 27%, the “Population Tubulin-Different-Phenotype (%)” value [5] was 39% and the “Total Cell Count” value [5] was 114. For the same compound, the “Population Apoptotic (%)” value [6] was 22%, the “Population Fragmented Nuclei (%)” value [6] was 15% and the “Population Healthy Nuclei (%)” value [6] was 66%. The “Population Hoechst High Intensity Objects (%)” value [6] was 5%, the “Population Membrane Permeable-Phenotype (%)” value [6] was 10% and the “Population Mitochondria Different-Phenotype (%)” value [6] was 21%. The “Population Mitotic Cells (%)” value [6] was 77%, the “Population Normal (%)” value [6] was 94% and the “Population Pyknosed Nuclei (%)” value [6] was 18%. For the same compound, the “Population Tubulin-Different-Phenotype (%)” value [6] was 29%, the “Total Cell Count” value [6] was 1113 and the “Population Apoptotic (%)” value [7] was 76%. The “Population Fragmented Nuclei (%)” value [7] was 38%, the “Population Healthy Nuclei (%)” value [7] was 11% and the “Population Hoechst High Intensity Objects (%)” value [7] was 19%. For the same compound, the “Population Membrane Permeable-Phenotype (%)” value [7] was 63%, the “Population Mitochondria Different-Phenotype (%)” value [7] was 0% and the “Population Mitotic Cells (%)” value [7] was 24%. For the same compound, the “Population Normal (%)” value [7] was 80%, the “Population Pyknosed Nuclei (%)” value [7] was 50% and the “Population Tubulin-Different-Phenotype (%)” value [7] was 54%. For the same compound, the “Total Cell Count” value [7] was 123, the “Population Apoptotic (%)” value [8] was 90% and the “Population Fragmented Nuclei (%)” value [8] was 73%. For the same compound, the “Population Healthy Nuclei (%)” value [8] was 10%, the “Population Hoechst High Intensity Objects (%)” value [8] was 7% and the “Population Membrane Permeable-Phenotype (%)” value [8] was 96%. For the same compound, the “Population Mitochondria Different-Phenotype (%)” value [8] was 75%, the “Population Mitotic Cells (%)” value [8] was 10% and the “Population Normal (%)” value [8] was 92%. For the same compound, the “Population Pyknosed Nuclei (%)” value [8] was 15%, the “Population Tubulin-Different-Phenotype (%)” value [8] was 96% and the “Total Cell Count” value [8] was 104. For the same compound, the “Population Apoptotic (%)” value [9] was 58%, the “Population Fragmented Nuclei (%)” value [9] was 34% and the “Population Healthy Nuclei (%)” value [9] was 36%. The “Population Hoechst High Intensity Objects (%)” value [9] was 20%, the “Population Membrane Permeable-Phenotype (%)” value [9] was 16% and the “Population Mitochondria Different-Phenotype (%)” value [9] was 10%. For the same compound, the “Population Mitotic Cells (%)” value [9] was 41%, the “Population Normal (%)” value [9] was 79% and the “Population Pyknosed Nuclei (%)” value [9] was 28%. For the same compound, the “Population Tubulin-Different-Phenotype (%)” value [9] was 60%, the “Total Cell Count” value [9] was 105 and the “Population Apoptotic (%)” value [10] was 75%. For the same compound, the “Population Fragmented Nuclei (%)” value [10] was 46%, the “Population Healthy Nuclei (%)” value [10] was 49% and the “Population Hoechst High Intensity Objects (%)” value [10] was 8%. For the same compound, the “Population Membrane Permeable-Phenotype (%)” value [10] was 26%, the “Population Mitochondria Different-Phenotype (%)” value [10] was 12% and the “Population Mitotic Cells (%)” value [10] was 25%. The “Population Normal (%)” value [10] was 91%, the “Population Pyknosed Nuclei (%)” value [10] was 3% and the “Population Tubulin-Different-Phenotype (%)” value [10] was 46%. For the same compound, the “Total Cell Count” value [10] was 110, the “Population Apoptotic (%)” value [11] was 76% and the “Population Fragmented Nuclei (%)” value [11] was 59%. For the same compound, the “Population Healthy Nuclei (%)” value [11] was 25%, the “Population Hoechst High Intensity Objects (%)” value [11] was 39% and the “Population Membrane Permeable-Phenotype (%)” value [11] was 76%. The “Population Mitochondria Different-Phenotype (%)” value [11] was 4%, the “Population Mitotic Cells (%)” value [11] was 23% and the “Population Normal (%)” value [11] was 60%. For the same compound, the “Population Pyknosed Nuclei (%)” value [11] was 15%, the “Population Tubulin-Different-Phenotype (%)” value [11] was 61% and the “Total Cell Count” value [11] was 137. The “Population Apoptotic (%)” value [12] was 75%, the “Population Fragmented Nuclei (%)” value [12] was 78% and the “Population Healthy Nuclei (%)” value [12] was 15%. For the same compound, the “Population Hoechst High Intensity Objects (%)” value [12] was 37%, the “Population Membrane Permeable-Phenotype (%)” value [12] was 33% and the “Population Mitochondria Different-Phenotype (%)” value [12] was 9%. The “Population Mitotic Cells (%)” value [12] was 25%, the “Population Normal (%)” value [12] was 62% and the “Population Pyknosed Nuclei (%)” value [12] was 5%. The “Population Tubulin-Different-Phenotype (%)” value [12] was 42% and the “Total Cell Count” value [12] was 215.
